The source of these data is ChEMBL document CHEMBL3784976 (J Med Chem, 2016).

The structures appear in SMILES notation. Active and inactive are the calls of the source. No cut-off for these calls is given here.

Data set [1] deals with Rattus norvegicus. As to the kind of experiment: fCmax in rat at 30 mg/kg, po. It is filed as ADME, organism-based. The conditions noted are these: in vivo. The method in brief:
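Rats dosed orally at 30 mg/kg, or 10 mg/kg for one analogue, in 1% Tween 80/2% HPMC/97% water with methanesulfonic acid, pH 2.2.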

Data set [2] concerns the target Adenosine receptor A3 (Homo sapiens) (UniProt P0DMS8). As to the kind of experiment: Displacement of [125I]AB-MECA from human recombinant adenosine A3 receptor expressed in HEK293 cells assessed as remaining radioligand binding at 10 uM after 120 mins by scintillation counting method relative to control. It is filed as cell-based.
The target of data set [3] is 5-hydroxytryptamine receptor 1A (Homo sapiens) (UniProt P08908). As to the kind of experiment: Displacement of [3H]8-OH-DPAT from human recombinant 5HT1A receptor expressed in HEK293 cells assessed as remaining radioligand binding at 10 uM after 60 mins by scintillation counting method relative to control. It is filed as cell-based. On the technique in general: Displacement assays read how much labelled ligand stays bound in the presence of the test substance.
Sequence of 5-hydroxytryptamine receptor 1A (Homo sapiens) (P08908 whole entry): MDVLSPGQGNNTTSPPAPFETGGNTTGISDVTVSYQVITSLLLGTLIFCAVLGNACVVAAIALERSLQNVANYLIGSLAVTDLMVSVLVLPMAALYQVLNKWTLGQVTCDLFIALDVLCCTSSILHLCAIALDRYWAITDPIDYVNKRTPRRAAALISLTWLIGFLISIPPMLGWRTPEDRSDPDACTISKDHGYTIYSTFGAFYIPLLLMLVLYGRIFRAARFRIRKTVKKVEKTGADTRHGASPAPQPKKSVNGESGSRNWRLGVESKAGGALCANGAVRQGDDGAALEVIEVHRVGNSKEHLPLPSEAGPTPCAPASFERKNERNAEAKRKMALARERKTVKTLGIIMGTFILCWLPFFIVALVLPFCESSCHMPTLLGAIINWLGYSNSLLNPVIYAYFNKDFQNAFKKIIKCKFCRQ

Another data set deals with Jurkat. As to the kind of experiment: Displacement of [3H]DTG from sigma receptor in human Jurkat cells assessed as remaining radioligand binding at 10 uM after 120 mins by scintillation counting method relative to control. Type of data set: cell-based.
For data set [4], the species on record is Rattus norvegicus. As to the kind of experiment: Displacement of [3H]PK-11195 from benzodiazepine receptor in rat heart assessed as remaining radioligand binding at 10 uM after 15 mins by scintillation counting method relative to control.
In data set [5] the target is Adenosine receptor A2a (Homo sapiens) (UniProt P29274). As to the kind of experiment: Displacement of [3H]CGS-21680 from human recombinant adenosine A2A receptor expressed in HEK293 cells assessed as remaining radioligand binding at 10 uM after 120 mins by scintillation counting method relative to control. It is filed as cell-based.
Sequence of Adenosine receptor A2a (Homo sapiens) (P29274 whole entry): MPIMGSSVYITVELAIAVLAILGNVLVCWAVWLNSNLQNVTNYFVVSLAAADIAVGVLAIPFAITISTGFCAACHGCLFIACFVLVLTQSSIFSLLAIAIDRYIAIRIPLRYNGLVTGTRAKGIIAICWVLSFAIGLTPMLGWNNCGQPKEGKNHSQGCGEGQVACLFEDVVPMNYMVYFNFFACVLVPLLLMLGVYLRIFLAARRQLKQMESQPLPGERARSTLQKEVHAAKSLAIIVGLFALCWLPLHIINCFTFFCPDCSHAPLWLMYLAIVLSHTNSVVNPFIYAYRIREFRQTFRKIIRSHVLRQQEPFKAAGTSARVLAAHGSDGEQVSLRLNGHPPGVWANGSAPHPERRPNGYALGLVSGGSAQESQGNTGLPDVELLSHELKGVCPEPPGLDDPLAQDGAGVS
The target of data set [6] is Cholecystokinin receptor type A (Homo sapiens) (UniProt P32238). As to the kind of experiment: Displacement of [125I]CCK-8s from human recombinant CCK1 receptor expressed in CHO cells assessed as remaining radioligand binding at 10 uM after 60 mins by scintillation counting method relative to control. It is filed as cell-based.
Sequence of Cholecystokinin receptor type A (Homo sapiens) (P32238 whole entry): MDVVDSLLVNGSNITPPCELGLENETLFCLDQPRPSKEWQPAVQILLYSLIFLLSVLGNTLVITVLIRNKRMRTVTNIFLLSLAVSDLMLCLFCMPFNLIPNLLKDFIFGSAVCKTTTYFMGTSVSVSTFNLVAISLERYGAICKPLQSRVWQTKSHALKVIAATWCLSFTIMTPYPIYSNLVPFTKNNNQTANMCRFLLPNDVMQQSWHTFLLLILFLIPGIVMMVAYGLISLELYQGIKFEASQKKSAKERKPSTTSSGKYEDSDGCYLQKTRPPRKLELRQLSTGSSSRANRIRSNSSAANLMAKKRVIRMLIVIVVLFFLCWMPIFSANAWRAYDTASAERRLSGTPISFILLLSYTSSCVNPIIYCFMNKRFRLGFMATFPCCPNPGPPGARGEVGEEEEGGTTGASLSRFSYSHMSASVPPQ
Data set [7] in a line: Volume of distribution at steady state in rat at 0.5 mg/kg, iv as single dose. It is filed as ADME, organism-based. As to conditions: in vivo, read-out: Vdss. The essentials: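 Single intravenous dose of 0.5 mg/kg given to rats, formulated in 100% DMSO.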
The species entered for data set [8] is Rattus norvegicus. As to the kind of experiment: Antagonist activity at rat TRPV3 assessed as inhibition of 2-APB-induced Ca2+ influx up to 10 uM preincubated for 2.5 mins followed by 2-APB addition measured for 1 min by luminescence assay.
Data set [9] has as its target Sodium channel protein type 9 subunit alpha (Mus musculus) (UniProt Q62205). As to the kind of experiment: Inhibition of Nav1.7 in mouse DRG neurons at 10 uM relative to control.
Data set [10] is described as follows: Ratio of unbound plasma concentration in Harlan Sprague-Dawley rat model of AITC-induced flinching at 3 mg/kg, po to IC50 for rat TRPA1 expressed in tetracycline-inducible T-REx expression system transfected CHO cells by 45Ca2+ uptake assay. Type of data set: ADME, organism-based. The conditions noted are these: in vivo. The essentials:
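Rats dosed orally at 1, 3, 10 or 30 mg/kg in 2% HPMC/1% Tween-80 vehicle. After 1 h, unbound plasma concentration measured (n = 8 per dose), intraplantar AITC (0.1%) given and flinching scored over the first minute. Unbound concentration divided by in vitro rat TRPA1 45Ca2+ IC50.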

Sequence of Sodium channel protein type 9 subunit alpha (Mus musculus) (Q62205 whole entry, looked up): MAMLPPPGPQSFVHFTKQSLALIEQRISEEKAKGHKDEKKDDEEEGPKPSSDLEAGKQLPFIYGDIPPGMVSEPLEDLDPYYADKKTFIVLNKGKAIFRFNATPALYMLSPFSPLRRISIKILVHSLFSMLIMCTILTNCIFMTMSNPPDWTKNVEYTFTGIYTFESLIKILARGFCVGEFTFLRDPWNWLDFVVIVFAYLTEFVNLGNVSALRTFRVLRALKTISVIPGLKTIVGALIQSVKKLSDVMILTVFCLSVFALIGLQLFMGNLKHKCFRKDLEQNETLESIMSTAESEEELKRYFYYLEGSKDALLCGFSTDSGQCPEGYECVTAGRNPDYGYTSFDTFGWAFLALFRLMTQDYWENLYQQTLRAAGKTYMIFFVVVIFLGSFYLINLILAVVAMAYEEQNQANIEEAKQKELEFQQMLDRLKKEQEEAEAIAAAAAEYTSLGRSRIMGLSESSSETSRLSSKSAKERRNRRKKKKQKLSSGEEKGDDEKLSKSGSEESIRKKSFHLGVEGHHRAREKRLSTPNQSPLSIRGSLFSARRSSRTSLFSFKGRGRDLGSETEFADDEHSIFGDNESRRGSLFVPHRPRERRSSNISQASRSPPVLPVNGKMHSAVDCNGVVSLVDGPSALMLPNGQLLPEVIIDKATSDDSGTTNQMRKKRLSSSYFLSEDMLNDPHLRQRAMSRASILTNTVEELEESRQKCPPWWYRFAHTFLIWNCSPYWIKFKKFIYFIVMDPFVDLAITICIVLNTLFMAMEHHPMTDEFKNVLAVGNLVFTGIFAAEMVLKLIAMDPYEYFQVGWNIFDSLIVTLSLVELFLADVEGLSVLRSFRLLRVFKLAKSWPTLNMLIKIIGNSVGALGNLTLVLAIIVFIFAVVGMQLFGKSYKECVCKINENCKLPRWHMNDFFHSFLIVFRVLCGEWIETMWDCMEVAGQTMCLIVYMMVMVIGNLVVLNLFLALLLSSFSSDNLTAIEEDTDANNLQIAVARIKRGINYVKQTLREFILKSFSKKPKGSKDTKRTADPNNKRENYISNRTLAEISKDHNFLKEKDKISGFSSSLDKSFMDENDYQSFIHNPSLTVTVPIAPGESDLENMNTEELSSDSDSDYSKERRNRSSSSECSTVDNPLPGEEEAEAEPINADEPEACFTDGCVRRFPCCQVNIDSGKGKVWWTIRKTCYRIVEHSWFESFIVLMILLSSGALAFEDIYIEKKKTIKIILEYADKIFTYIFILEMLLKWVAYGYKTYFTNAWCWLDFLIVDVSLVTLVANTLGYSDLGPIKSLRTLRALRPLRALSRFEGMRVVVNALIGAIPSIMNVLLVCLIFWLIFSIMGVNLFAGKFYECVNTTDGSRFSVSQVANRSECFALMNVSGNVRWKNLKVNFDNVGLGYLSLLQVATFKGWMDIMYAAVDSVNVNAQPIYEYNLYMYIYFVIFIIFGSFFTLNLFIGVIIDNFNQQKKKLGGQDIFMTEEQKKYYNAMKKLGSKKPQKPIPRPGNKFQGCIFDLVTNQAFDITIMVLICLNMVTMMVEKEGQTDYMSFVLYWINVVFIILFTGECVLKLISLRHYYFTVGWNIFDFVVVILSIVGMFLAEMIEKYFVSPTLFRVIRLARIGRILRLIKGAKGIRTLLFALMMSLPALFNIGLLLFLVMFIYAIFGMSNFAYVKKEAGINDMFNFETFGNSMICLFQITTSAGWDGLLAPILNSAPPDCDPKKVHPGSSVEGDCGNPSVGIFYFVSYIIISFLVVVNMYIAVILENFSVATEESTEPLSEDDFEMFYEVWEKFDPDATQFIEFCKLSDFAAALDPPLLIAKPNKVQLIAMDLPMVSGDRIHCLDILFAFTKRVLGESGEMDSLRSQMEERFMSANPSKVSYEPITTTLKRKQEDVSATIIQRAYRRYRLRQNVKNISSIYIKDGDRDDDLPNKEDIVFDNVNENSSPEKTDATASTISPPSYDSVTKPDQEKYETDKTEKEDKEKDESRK
Sequence of Adenosine receptor A3 (Homo sapiens) (P0DMS8 whole entry): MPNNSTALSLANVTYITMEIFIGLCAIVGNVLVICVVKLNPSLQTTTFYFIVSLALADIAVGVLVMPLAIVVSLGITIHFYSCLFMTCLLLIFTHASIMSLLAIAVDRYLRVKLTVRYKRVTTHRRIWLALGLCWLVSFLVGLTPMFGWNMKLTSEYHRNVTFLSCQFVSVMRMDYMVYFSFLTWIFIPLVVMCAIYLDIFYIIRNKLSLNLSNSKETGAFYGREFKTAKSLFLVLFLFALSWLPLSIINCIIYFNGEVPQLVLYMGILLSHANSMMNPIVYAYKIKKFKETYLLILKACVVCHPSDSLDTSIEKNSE

For the compound `Cn1cnc2ncn(Cc3nc(CCc4ccc(Cl)cc4)no3)c(=O)c21`, in the data set with Rattus norvegicus [1], the fCmax worked out at 2.2 µM. The Activity (in [2]; in data set [3]; with Jurkat; in the data set listed under Rattus norvegicus [4]; in data set [5]; in data set [6]) was greater than 77% in each case. Also, the Vd in data set [7] came to 1.7 L/kg. Besides, in the data set filed under Rattus norvegicus [8], the inhibition (usually the percentage by which the read-out fell short of the control) was “inactive”. The compound further showed an inhibition in data set [9] of 10%. Also, in data set [10], the Ratio worked out at 2.7.
